Test results published in ChEMBL document CHEMBL1828575, “Design, synthesis and antiproliferative activities of biarylolefins based on polyhydroxylated and carbohydrate scaffolds” (Eur J Med Chem, 2011).

How the values were obtained:
Type in all cases: functional
MDA-MB-231 = test: Antitumor activity against human MDA-MB-231 cells after 48 hrs by SRB assay; details: MDA-MB-231, 48 h
Method in brief: (§1)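 NCI60 panel in RPMI 1640 with 5% FBS and 2 mM L-glutamine. Cells were plated at 5000–40,000/well by doubling time, held 24 h, then time-zero plates were TCA-fixed. Five concentrations (10-fold or half-log dilutions of DMSO stocks) were applied for 48 h at 37 °C, 5% CO2. Cells were fixed with cold TCA (10% final adherent, 16% suspension) and stained with 0.4% SRB. Bound dye was dissolved in 10 mM Tris and read at 515 nm. GI50, TGI and LC50 were calculated per line.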

MOLT-4 = test: Cytotoxicity against human MOLT4 cells assessed as cellular growth at 10 uM after 48 hrs by SRB assay
Method in brief: (§2)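 NCI-60 panel lines grown in RPMI 1640 with 5% FBS and 2 mM L-glutamine. Plated at 5000–40,000 cells/well and preincubated 24 h at 37 °C, 5% CO₂, with time-zero plates fixed in TCA. Compounds, dissolved in DMSO and diluted in medium, were applied for 48 h. Cells were TCA-fixed (10% final for adherent, 16% for suspension) and stained with 0.4% SRB in 1% acetic acid. Dye was solubilised in 10 mM Tris base and read at 515 nm; growth was expressed as a percentage of untreated control.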

NCI-H23 = test: Antitumor activity against human NCI-H23 cells after 48 hrs by SRB assay; details: NCI-H23, 48 h; method in brief: as §1
NCI-H522 = test: Antitumor activity against human NCI-H522 cells after 48 hrs by SRB assay; details: NCI-H522, 48 h; method in brief: as §1
SK-MEL-2 = test: Cytotoxicity against human SK-MEL-2 cells assessed as cellular growth at 10 uM after 48 hrs by SRB assay; method in brief: as §2
OVCAR-4 = test: Antitumor activity against human OVCAR4 cells after 48 hrs by SRB assay; details: OVCAR-4, 48 h; method in brief: as §1
SF-539 = test: Cytotoxicity against human SF539 cells assessed as cellular growth at 10 uM after 48 hrs by SRB assay; method in brief: as §2
TK-10 = test: Cytotoxicity against human TK10 cells assessed as cellular growth at 10 uM after 48 hrs by SRB assay; method in brief: as §2
NCI/ADR-RES [1] = test: Cytotoxicity against human NCI/ADR-RES cells assessed as cellular growth at 10 uM after 48 hrs by SRB assay; method in brief: as §2
MCF7 = test: Antitumor activity against human MCF7 cells after 48 hrs by SRB assay; details: MCF7, 48 h; method in brief: as §1
T47D = test: Cytotoxicity against human T47D cells assessed as cellular growth at 10 uM after 48 hrs by SRB assay; method in brief: as §2
SN12C [2] = test: Cytotoxicity against human SN12C cells assessed as cellular growth at 10 uM after 48 hrs by SRB assay; method in brief: as §2
EKVX = test: Antitumor activity against human EKVX cells after 48 hrs by SRB assay; method in brief: as §1
SN12C [3] = test: Antitumor activity against human SN12C cells after 48 hrs by SRB assay
Method in brief: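 NCI60 panel cells grown in RPMI 1640 with 5% FBS and 2 mM L-glutamine, plated at 5000–40,000 cells/well and preincubated 24 h at 37 °C, 5% CO₂. Compound was added from DMSO at five concentrations, 10-fold or 1/2 log dilutions, then incubated 48 h.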

NCI/ADR-RES [4] = test: Antitumor activity against human NCI/ADR-RES cells after 48 hrs by SRB assay; method in brief: as §1
IGROV-1 = test: Antitumor activity against human IGROV1 cells after 48 hrs by SRB assay; details: IGROV-1, 48 h; method in brief: as §1
K562 = test: Antitumor activity against human K562 cells after 48 hrs by SRB assay; details: K562, 48 h; method in brief: as §1
[5] = read-out: LC50 (the source's name)
[6] = read-out: pLC50 (the source's name) (converted)

## COc1ccc(/C(=C2/O[C@@H]([C@H]3COC(C)(C)O3)[C@H]3OC(C)(C)O[C@@H]23)c2cc(OC)c(OC)c(OC)c2)cc1O
MDA-MB-231
  GI50: 4.58 µM
  TGI: 30.7 µM
MDA-MB-231; [5]
  CC50: > 100 µM
MOLT-4
  Activity: 59.94%
NCI-H23; read-out: GI50
  GI50: 7.98 µM
NCI-H23; [5]
  CC50: > 100 µM
NCI-H23; read-out: TGI
  TGI: 46 µM
NCI-H23; read-out: pGI50 (converted)
  GI50: 7.94 µM
NCI-H23; [6]
  CC50: > 100 µM
NCI-H23; read-out: pTGI (converted)
  TGI: 45.7 µM
NCI-H522
  GI50: 2.73 µM
  TGI: 9.08 µM
NCI-H522; [5]
  CC50: > 100 µM
SK-MEL-2
  Activity: 103.26%
OVCAR-4; [5]
  CC50: > 100 µM
OVCAR-4; read-out: pGI50 (converted)
  GI50: 9.12 µM
OVCAR-4; [6]
  CC50: > 100 µM
OVCAR-4; read-out: pTGI (converted)
  TGI: > 100 µM
SF-539
  Activity: 9.85%
TK-10
  Activity: 109.18%
NCI/ADR-RES [1]
  Activity: 10.1%
MCF7; read-out: GI50
  GI50: 3.76 µM
MCF7; [5]
  CC50: > 100 µM
MCF7; read-out: TGI
  TGI: > 100 µM
MCF7; read-out: pGI50 (converted)
  GI50: 3.8 µM
MCF7; [6]
  CC50: > 100 µM
MCF7; read-out: pTGI (converted)
  TGI: > 100 µM
T47D
  Activity: 120.98%
SN12C [2]
  Activity: 57.72%
EKVX; read-out: GI50
  GI50: 5.57 µM
EKVX; [5]
  CC50: > 100 µM
EKVX; read-out: TGI
  TGI: > 100 µM
EKVX; read-out: pGI50 (converted)
  GI50: 56.2 µM
EKVX; [6]
  CC50: > 100 µM
EKVX; read-out: pTGI
  TGI: > 100 µM
SN12C [3]; read-out: GI50
  GI50: 5.82 µM
SN12C [3]; [5]
  CC50: > 100 µM
SN12C [3]; read-out: TGI
  TGI: > 100 µM
SN12C [3]; read-out: pGI50 (converted)
  GI50: 5.62 µM
SN12C [3]; [6]
  CC50: > 100 µM
SN12C [3]; read-out: pTGI
  TGI: > 100 µM
NCI/ADR-RES [4]
  GI50: 2.52 µM
  LC50: > 100 µM
  TGI: 6.91 µM
IGROV-1; read-out: GI50
  GI50: 3.32 µM
IGROV-1; [5]
  CC50: > 100 µM
IGROV-1; read-out: TGI
  TGI: > 100 µM
IGROV-1; read-out: pGI50 (converted)
  GI50: 33.1 µM
IGROV-1; [6]
  CC50: > 100 µM
IGROV-1; read-out: pTGI
  TGI: > 100 µM
K562; read-out: GI50
  GI50: 3.22 µM
K562; [5]
  CC50: > 100 µM
K562; read-out: TGI
  TGI: > 100 µM
K562; read-out: pGI50 (converted)
  GI50: 3.24 µM
K562; [6]
  CC50: > 100 µM
K562; read-out: pTGI
  TGI: > 100 µM
